MEKK2 mut-MEK5: signal of MEK5 binding to mutant human MEKK2 PB1 domain | hit rate 0.35% among 290,000 | percent response, % at 10 µM | AID 1530 | bead flow cytometry, Alexa488-MEK5 binding to MEKK2 mutant; in the data active = percent response above about 24%, passing the limit was not always enough
MEKK3 PB1 HTS: MEKK3-MEK5 PB1 interaction, increase or decrease | Q99759 | bead-based flow cytometry, Alexa488-MEK5 binding to MEKK3; actives lie on both sides; 0 = blocked by unlabeled MEK5, 100 = vehicle | binding response (% of control), % at 10 µM | hit rate 1.4% among 290,000 | AID 1529;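 active = binding response more than 3 SD above or below the average of its plate-row segment, actives on both sides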;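 also: Alexa488 bead fluorescence after subtracting the streptavidin-only scavenger bead signal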
Target sequence (Q99759 whole entry, looked up): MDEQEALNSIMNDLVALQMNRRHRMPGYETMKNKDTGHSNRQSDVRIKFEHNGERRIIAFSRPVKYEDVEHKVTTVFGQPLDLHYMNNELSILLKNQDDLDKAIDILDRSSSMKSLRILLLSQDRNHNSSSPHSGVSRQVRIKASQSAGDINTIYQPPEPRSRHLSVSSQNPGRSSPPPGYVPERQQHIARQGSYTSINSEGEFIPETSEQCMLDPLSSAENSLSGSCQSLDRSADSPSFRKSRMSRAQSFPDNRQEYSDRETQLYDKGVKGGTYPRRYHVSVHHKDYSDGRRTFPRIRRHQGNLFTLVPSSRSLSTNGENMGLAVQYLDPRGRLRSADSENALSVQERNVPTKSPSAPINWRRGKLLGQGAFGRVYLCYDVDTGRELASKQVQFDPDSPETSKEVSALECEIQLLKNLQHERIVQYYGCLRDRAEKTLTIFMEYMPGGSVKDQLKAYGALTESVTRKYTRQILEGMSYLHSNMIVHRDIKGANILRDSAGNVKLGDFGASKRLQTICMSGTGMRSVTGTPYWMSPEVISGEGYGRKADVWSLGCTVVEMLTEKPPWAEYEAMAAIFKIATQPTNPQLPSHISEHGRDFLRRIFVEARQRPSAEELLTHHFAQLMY
ABCG2 block: human ABCG2 inhibition, ABCB1 as counter-screen; IgMXP3 cells, JC-1 efflux, flow cytometry; Q9UNQ0; inhibition, % at 6.6 µM; hit rate 0.1% among 190,000;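 active = inhibition above 80%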;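 also: 0% = DMSO and 100% = nicardipine control wells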
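Times: 10 min at 25 °C | Test system: Two drug-resistant human cell lines, ABCG2 and ABCB1 | Quantity: 3 million cells/mL final, two lines in 1:1 ratio | Signal: Flow cytometry, 530 nm JC-1 signal | Dosing: Compound at 6.6 µM | Controls: Nicardipine and DMSO wells | Reagent: JC-1 as fluorescent efflux pump substrate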
MEKK2 WT-MEK5: raises or lowers MEK5 binding to wildtype human MEKK2 PB1 domain | binding response (% of control), % at 10 µM | bead flow cytometry, Alexa488-MEK5 binding to MEKK2 WT; actives lie on both sides | Q9Y2U5 | hit rate 1.1% among 290,000; in the data active = binding response below about 67% or above about 130%
WT yeast gro inh: growth inhibition of WT yeast, mitochondrial fusion screen; mitochondrial fusion phenotypic screen, WT strain; inhibition, % at 10 µM; hit rate 2.1% among 190,000; in the data active = inhibition above about 58%; tested in S. cerevisiae
ABCB1 inh: blocks JC-1 efflux by human ABCB1 transporter; P08183; hit rate 0.067% among 190,000; CCRF-Adr cells, flow cytometry; inhibition, % at 6.6 µM; in the data active = inhibition above about 40%;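 also: 0% = vehicle and 100% = reference inhibitor; higher value means more JC-1 retained so stronger ABCB1 efflux block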
* = called active by the depositor; x = no result given. Shown are actives, neighbours in structure and some others; about 3.5% of the full set was active somewhere.

SMILES | MEKK2 mut-MEK5 | MEKK3 PB1 HTS | ABCG2 block | MEKK2 WT-MEK5 | WT yeast gro inh | ABCB1 inh
CCOC(=O)c1c(C)sc(Sc2ccc(Cl)cc2[N+](=O)[O-])c1OC | -3 | 102 | 0 | 101 | 76* | 0
COc1ccc2c(Cl)c(C(=O)N/N=C/c3cccnc3)sc2c1 | 4 | 102 | x | 103 | x | x
CCOc1nc(-c2ccncc2)nc2ccccc12 | -2 | 95 | 5 | 89 | 19 | 1
Cc1c(CC(=O)NCC(=O)O)c(=O)oc2cc3c(cc12)CCC(C)(C)O3 | -1 | 99 | x | 98 | x | x
O=C(Nc1nnc(SCc2ccccc2Cl)s1)C1COc2ccccc2O1 (configuration not stated) | 0 | 103 | 3 | 95 | 60* | 0
CNc1ccccc1C(C)(C)c1cc(-c2cccc(OC)c2)no1 | -1 | 111 | 1 | 100 | 63* | 0
CCC(C)c1ccc(NC(=S)Nc2ccc(OC)cc2C)cc1 (configuration not stated) | 8 | 103 | 8 | 109 | 75* | 1
CNC(=O)CSc1nc2ccccc2c(=O)n1CCc1ccccc1 | 4 | 103 | x | 108 | x | x
Cc1ccnc(NC(=O)c2cccc(OC(F)F)c2)n1 | -2 | 105 | x | 101 | x | x
CN=c1scc(-c2ccccc2F)n1/N=C(\C)c1cccnc1 | 0 | 98 | 8 | 104 | 71* | 1
CCCNC(=O)c1ccc(COc2ccc(CCC)cc2OC)o1 | 2 | 104 | x | 106 | x | x
O=S(=O)(c1ccc(-c2csc(Nc3ccc(Br)cc3)n2)cc1)N1CCCC1 | 7 | 106 | 2 | -4.0* | 11 | -3
Cc1ccc(C(C(=O)NC2CCCC2)N(C(=O)Cc2cccs2)c2ccc(C)c(C)c2)o1 (configuration not stated) | 0 | 99 | -1 | 93 | 63* | -2
CCCCN1Cc2cc(C(=O)c3cc(F)ccc3O)cnc2NC1=O | 5 | 102 | 7 | 100 | 10 | 1
CCOc1ccc(NC(=S)Nc2cccc3cnccc23)cc1 | 5 | 105 | 4 | 104 | 58* | 4
COc1cccc(-n2nc(C#N)c(Cl)cc2=O)c1 | -10 | 78 | 2 | 76 | 77* | 1
COc1ccc(C(=O)O)cc1S(=O)(=O)N1CCCc2ccccc21 | 6 | 98 | x | 98 | x | x
O=C(O)c1cc2n(n1)CCN(Cc1ccccc1Cl)C2=O | -10 | 99 | -1 | 91 | -4 | 0
COCCn1c(=NC(=O)CCS(=O)(=O)c2ccccc2)sc2cc(F)ccc21 | -4 | 98 | x | 97 | x | x
CC(=O)Nc1ccc(S(=O)(=O)N2CCN(C)CC2)cc1 | 0 | 104 | 1 | 104 | 64* | 1
O=C(Nc1nc(-c2ccccn2)cs1)c1ccc2c(c1)OCCO2 | 3 | 101 | 2 | 99 | 69* | 1
C=CCC(C(=O)OC)(C(=O)OC)c1ccc([N+](=O)[O-])cc1[N+](=O)[O-] | 2 | 100 | -1 | 102 | 7 | 0
CS(=O)(=O)N(Cc1cc2ccccc2[nH]c1=O)C1CCCCC1 | x | x | 5 | x | 94* | 2
COc1ccc(C(=O)NC(C)c2nnc(SCC(=O)NC3CCCC3)n2C)cc1 (configuration not stated) | 4 | 98 | x | 95 | x | x
CC(C)c1ccc(/C=C/C(=O)NCCCc2ccccc2)cc1 | -4 | 91 | -2 | 100 | 61* | 0
SMILES | MEKK2 mut-MEK5 | MEKK3 PB1 HTS | ABCG2 block | MEKK2 WT-MEK5 | WT yeast gro inh | ABCB1 inh
Cc1ccc(S(=O)(=O)N2CCOCC2)cc1C(=O)Nc1ccc(S(=O)(=O)Nc2nccs2)cc1 | 0 | 105 | -8 | 102 | 1 | -1
CC(=O)N1CCC(O)(c2ccc3c(c2)OCO3)CC1 | 2 | 105 | x | 106 | x | x
O=C(CNS(=O)(=O)c1ccccc1Br)OCC(=O)N1CCc2ccccc21 | -5 | 98 | 22 | 94 | -7 | 1
Cc1c(Nc2scc(-c3ccccc3)[n+]2-c2ccccc2)c(=O)n(-c2ccccc2)n1C | -2 | 101 | 0 | 96 | 35 | 0
CCN1CCN(C(=O)C(=O)c2cn(CC(=O)N3CCCCCC3)c3ccccc23)CC1 | 9 | 102 | x | 56* | x | x
CC(C)Cn1c(-c2csc3ccccc23)n[nH]c1=S | x | x | 4 | x | 50 | 0
CCOc1cc(CNc2ccc(N3CCCCC3)cc2)cc(Br)c1OCC(=O)NC(C)(C)C | 3 | 102 | 8 | 99 | 65* | 0
Cc1cc(C)c2cc(C(=O)N3CCN(c4ncccc4C(F)(F)F)CC3)[nH]c2c1 | -2 | 97 | x | 100 | x | x
Oc1cccc(C(O)CNCc2ccc(OCc3ccc(Cl)cc3Cl)cc2)c1 (configuration not stated) | 8 | 107 | 1 | 155* | 88* | 0
O=C(O)c1cc2ccccc2c2cc(Br)ccc12 | 12 | 108 | x | 95 | x | x
CCOC(=O)C1(CCCc2ccccc2)CCN(Cc2nccn2CC)CC1 | 1 | 99 | 1 | 109 | 59* | 2
O=c1c2cc(N3CCOCC3)ccc2[nH]c(=S)n1CCCN1CCN(c2ccccc2F)CC1 | -10 | 65 | 33 | 77 | 1 | 53*
COc1ccc(/C=C/c2nc(N)nc(-c3ccccc3O)n2)cc1 | 0 | 106 | 12 | 111 | 4 | 1
Cc1ccc(SCc2cn3cccnc3n2)cc1 | 10 | 107 | 0 | 106 | 32 | 0
COc1ccc(OC)c(N(CC(=O)N2CCCC2)S(C)(=O)=O)c1 | 13 | 105 | x | 104 | x | x
CCCCc1ccc(NC(=S)NCCc2ccc(F)cc2)cc1 | 1 | 102 | 6 | 106 | 68* | 0
CS(=O)(=O)N(CC(=O)Nc1ccccc1Cl)c1ccc(Cl)cc1 | -9 | 105 | 1 | 97 | -6 | 1
COc1cnc(-c2ccccn2)nc1Sc1ccc(F)cc1 | -5 | 100 | 1 | 95 | 68* | 0
CC1CCCCC1NC(=O)CCCn1c(=S)[nH]c2ccccc2c1=O (configuration not stated) | -10 | 95 | 16 | 87 | -13 | -1
CCc1c(C)nc(Nc2nc(C)c3ccc(OC)cc3n2)[nH]c1=O | 2 | 101 | 20 | 101 | 62* | 1
